Assay results from ChEMBL document CHEMBL1629690, “Development of hexadecyloxypropyl tenofovir (CMX157) for treatment of infection caused by wild-type and nucleoside/nucleotide-resistant HIV” (Antimicrob Agents Chemother, 2010).

Tests used:
[1] = system: Human immunodeficiency virus 1; assay: Antiviral activity against HIV1 isolate 180 harboring reverse transcriptase K65R mutant gene obtained as site-directed mutant of NL4-3 by phenosense assay; format: functional, organism-based; details: Human immunodeficiency virus 1, isolate 180
Outline: (§1)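 Recombinant-virus PhenoSense HIV assay run on a panel of 30 NRTI-resistant HIV-1 mutants and two wild-type viruses. Each virus is tested across increasing drug concentrations to give an inhibition curve and EC50. Fold change is the test recombinant EC50 divided by the EC50 of the drug-sensitive wild-type reference virus.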

[2] = system: Human immunodeficiency virus 1; assay: Antiviral activity against HIV1 isolate 160 harboring reverse transcriptase S68G/V75(I/T)/F77L/Y115F/F116Y /Q151M mutant gene by phenosense assay relative to wild type; format: functional; outline: as §1
[3] = system: Human immunodeficiency virus 1; assay: Antiviral activity against HIV1 isolate 069 harboring reverse transcriptase D67E/T69SSG/V75M/M184V/L210W/T215Y mutant gene by phenosense assay relative to wild type; format: functional; outline: as §1
[4] = system: Human immunodeficiency virus 1; assay: Antiviral activity against HIV1 isolate 192 harboring reverse transcriptase M41L/T215Y mutant gene by phenosense assay; format: functional, organism-based; details: Human immunodeficiency virus 1, isolate 192; outline: as §1
[5] = system: Human immunodeficiency virus 1; assay: Antiviral activity against HIV1 isolate 203 harboring reverse transcriptase M41L/L210W/T215Y/M184V mutant gene by phenosense assay relative to wild type; format: functional
Outline: (§2)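 PhenoSense HIV recombinant virus assay: patient-derived HIV-1 with major NRTI resistance mutations tested against increasing drug concentrations to give inhibition curves. EC50 is the concentration giving 50% inhibition. Fold change is the test recombinant EC50 divided by the EC50 of a drug-sensitive wild-type reference virus. Panel of 30 NRTI-resistant isolates plus two wild-type viruses.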

[6] = system: Human immunodeficiency virus 1; assay: Antiviral activity against HIV1 isolate 071 harboring reverse transcriptase 65R/S68N/184V mutant gene by phenosense assay relative to wild type; format: functional; outline: as §1
[7] = system: Human immunodeficiency virus 1; assay: Antiviral activity against HIV1 isolate 188 harboring reverse transcriptase T215Y/M184V mutant gene by phenosense assay; format: functional, organism-based; details: Human immunodeficiency virus 1, isolate 188; outline: as §1
[8] = system: Human immunodeficiency virus 1; assay: Antiviral activity against HIV1 isolate 162 harboring reverse transcriptase A62V/V75I/F77L/Y115F/F116Y/Q151M/M184V mutant gene by phenosense assay relative to wild type; format: functional; outline: as §1
[9] = system: Human immunodeficiency virus 1; assay: Antiviral activity against HIV1 isolate 215 harboring reverse transcriptase D67N/K70E mutant gene by phenosense assay; format: functional, organism-based; details: Human immunodeficiency virus 1, isolate 215; outline: as §2
[10] = system: Human immunodeficiency virus 1; assay: Antiviral activity against HIV1 isolate 206 harboring reverse transcriptase D67N/K70R mutant gene by phenosense assay relative to wild type; format: functional; outline: as §2
[11] = system: Human immunodeficiency virus 1; assay: Antiviral activity against HIV1 isolate 157 harboring reverse transcriptase L74V/M184V mutant gene by phenosense assay relative to wild type; format: functional; outline: as §1
[12] = system: Human immunodeficiency virus 1; assay: Antiviral activity against HIV1 isolate 166 harboring reverse transcriptase L74V mutant gene obtained as site-directed mutant of NL4-3 by phenosense assay relative to wild type; format: functional; outline: as §1
[13] = system: Human immunodeficiency virus 1; assay: Antiviral activity against HIV1 isolate 063 harboring reverse transcriptase M41L/D67N/K70R/M184V/L210W/T215Y/K219E mutant gene by phenosense assay; format: functional, organism-based; details: Human immunodeficiency virus 1, isolate 063; outline: as §1
[14] = system: Human immunodeficiency virus 1; assay: Antiviral activity against HIV1 isolate 211 harboring reverse transcriptase D67N/K70R/T215F/K219E/M184V mutant gene by phenosense assay; format: functional, organism-based; details: Human immunodeficiency virus 1, isolate 211; outline: as §2
[15] = system: Human immunodeficiency virus 1; assay: Antiviral activity against HIV1 isolate 153 harboring reverse transcriptase L74V mutant gene by phenosense assay relative to wild type; format: functional; outline: as §1
[16] = system: Human immunodeficiency virus 1; assay: Antiviral activity against HIV1 isolate 201 harboring reverse transcriptase M41L/L210W/T215Y mutant gene by phenosense assay; format: functional, organism-based; details: Human immunodeficiency virus 1, isolate 201; outline: as §1
[17] = system: Human immunodeficiency virus 1; assay: Antiviral activity against HIV1 isolate 067 harboring reverse transcriptase A62V/D67G/T69SVG/V75I/T215I mutant gene by phenosense assay; format: functional, organism-based; details: Human immunodeficiency virus 1, isolate 067; outline: as §1
[18] = system: Human immunodeficiency virus 1; assay: Antiviral activity against HIV1 isolate 066 harboring reverse transcriptase 184V mutant gene by phenosense assay relative to wild type; format: functional; outline: as §1
[19] = system: Human immunodeficiency virus 1; assay: Antiviral activity against HIV1 isolate 061 harboring reverse transcriptase M41L/D67N/K70R/M184V/L210W/T215Y/K219E mutant gene by phenosense assay relative to wild type; format: functional; outline: as §1
[20] = system: Human immunodeficiency virus 1; assay: Antiviral activity against HIV1 isolate 200 harboring reverse transcriptase M41L/L210W/T215Y mutant gene by phenosense assay; format: functional, organism-based; details: Human immunodeficiency virus 1, isolate 200; outline: as §1
[21] = system: Human immunodeficiency virus 1; assay: Antiviral activity against HIV1 isolate 058 harboring reverse transcriptase M41L/D67N/K70R/L210W/T215F/K219Q mutant gene by phenosense assay relative to wild type; format: functional; outline: as §1
[22] = system: Human immunodeficiency virus 1; assay: Antiviral activity against HIV1 isolate 157 harboring reverse transcriptase L74V/M184V mutant gene by phenosense assay; format: functional, organism-based; details: Human immunodeficiency virus 1, isolate 157; outline: as §1
[23] = system: Human immunodeficiency virus 1; assay: Antiviral activity against HIV1 isolate 063 harboring reverse transcriptase M41L/D67N/K70R/M184V/L210W/T215Y/K219E mutant gene by phenosense assay relative to wild type; format: functional; outline: as §1
[24] = system: Human immunodeficiency virus 1; assay: Antiviral activity against HIV1 isolate 201 harboring reverse transcriptase M41L/L210W/T215Y mutant gene by phenosense assay relative to wild type; format: functional; outline: as §2
[25] = system: Human immunodeficiency virus 1; assay: Antiviral activity against HIV1 isolate 160 harboring reverse transcriptase S68G/V75(I/T)/F77L/Y115F/F116Y /Q151M mutant gene by phenosense assay; format: functional, organism-based; details: Human immunodeficiency virus 1, isolate 160; outline: as §1
[26] = system: Human immunodeficiency virus 1; assay: Antiviral activity against HIV1 isolate 066 harboring reverse transcriptase 184V mutant gene by phenosense assay; format: functional, organism-based; details: Human immunodeficiency virus 1, isolate 066; outline: as §1
[27] = system: Human immunodeficiency virus 1; assay: Antiviral activity against HIV1 isolate 203 harboring reverse transcriptase M41L/L210W/T215Y/M184V mutant gene by phenosense assay; format: functional, organism-based; details: Human immunodeficiency virus 1, isolate 203; outline: as §2
[28] = system: Human immunodeficiency virus 1; assay: Antiviral activity against HIV1 isolate 057 expressing wild type reverse transcriptase gene by phenosense assay; format: functional, organism-based; details: Human immunodeficiency virus 1, isolate 057
Outline: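 In the PhenoSense recombinant virus assay, virus was tested against increasing drug concentrations. EC50 came from the inhibition curve and was compared with a drug-sensitive reference virus.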

[29] = system: Human immunodeficiency virus 1; assay: Antiviral activity against HIV1 isolate 061 harboring reverse transcriptase M41L/D67N/K70R/M184V/L210W/T215Y/K219E mutant gene by phenosense assay; format: functional, organism-based; details: Human immunodeficiency virus 1, isolate 061; outline: as §1
[30] = system: Human immunodeficiency virus 1; assay: Antiviral activity against HIV1 isolate 217 harboring reverse transcriptase D67N/K70E/M184V mutant gene by phenosense assay; format: functional, organism-based; details: Human immunodeficiency virus 1, isolate 217; outline: as §2
[31] = system: Human immunodeficiency virus 1; assay: Antiviral activity against HIV1 isolate 185 harboring reverse transcriptase T215Y mutant gene by phenosense assay relative to wild type; format: functional; outline: as §1
[32] = system: Human immunodeficiency virus 1; assay: Antiviral activity against HIV1 isolate 185 harboring reverse transcriptase T215Y mutant gene by phenosense assay; format: functional, organism-based; details: Human immunodeficiency virus 1, isolate 185; outline: as §1
[33] = system: Human immunodeficiency virus 1; assay: Antiviral activity against HIV1 isolate 180 harboring reverse transcriptase K65R mutant gene obtained as site-directed mutant of NL4-3 by phenosense assay relative to wild type; format: functional; outline: as §1
[34] = system: Human immunodeficiency virus 1; assay: Antiviral activity against HIV1 isolate 058 harboring reverse transcriptase M41L/D67N/K70R/L210W/T215F/K219Q mutant gene by phenosense assay; format: functional, organism-based; details: Human immunodeficiency virus 1, isolate 058; outline: as §1
[35] = system: Human immunodeficiency virus 1; assay: Antiviral activity against HIV1 isolate 153 harboring reverse transcriptase L74V mutant gene by phenosense assay; format: functional, organism-based; details: Human immunodeficiency virus 1, isolate 153; outline: as §1

Nc1nc(=O)n([C@@H]2CS[C@H](CO)O2)cc1F [EMTRICITABINE]
EC50 [1]: 13 µM | fold change (FC) [2]: 30 | fold change (FC) [3]: >88 | EC50 [4]: 3.1 µM | fold change (FC) [5]: >88 | fold change (FC) [6]: >88 | EC50 [7]: > 100 µM | fold change (FC) [8]: >88 | EC50 [9]: 3.4 µM | fold change (FC) [10]: 2.9 | fold change (FC) [11]: >88 | fold change (FC) [12]: 1.5 | EC50 [13]: > 100 µM | EC50 [14]: > 100 µM | fold change (FC) [15]: 1.9 | EC50 [16]: 2.2 µM | EC50 [17]: 30 µM | fold change (FC) [18]: >88 | fold change (FC) [19]: >63 | EC50 [20]: 4.2 µM | fold change (FC) [21]: 5 | EC50 [22]: > 100 µM | fold change (FC) [23]: >88 | fold change (FC) [24]: 1.9 | EC50 [25]: 35 µM | EC50 [26]: > 100 µM | EC50 [27]: > 100 µM | EC50 [28]: 1.6 µM | EC50 [29]: > 100 µM | EC50 [30]: > 100 µM | fold change (FC) [31]: 2.3 | EC50 [32]: 2.6 µM | fold change (FC) [33]: 11 | EC50 [34]: 5.7 µM | EC50 [35]: 2.1 µM

Nc1ccn([C@@H]2CS[C@H](CO)O2)c(=O)n1 [LAMIVUDINE]
EC50 [1]: 43 µM | fold change (FC) [2]: 24 | fold change (FC) [3]: >80 | EC50 [4]: 7.6 µM | fold change (FC) [5]: >80 | fold change (FC) [6]: >80 | EC50 [7]: > 300 µM | fold change (FC) [8]: >80 | EC50 [9]: 11 µM | fold change (FC) [10]: 2.1 | fold change (FC) [11]: >80 | fold change (FC) [12]: 1.6 | EC50 [13]: > 300 µM | EC50 [14]: > 300 µM | fold change (FC) [15]: 1.9 | EC50 [16]: 5.9 µM | EC50 [17]: 46 µM | fold change (FC) [18]: >80 | fold change (FC) [19]: >71 | EC50 [20]: 10.3 µM | fold change (FC) [21]: 3.7 | EC50 [22]: > 300 µM | fold change (FC) [23]: >80 | fold change (FC) [24]: 1.6 | EC50 [25]: 90 µM | EC50 [26]: > 300 µM | EC50 [27]: > 300 µM | EC50 [28]: 4.4 µM | EC50 [29]: > 300 µM | EC50 [30]: > 300 µM | fold change (FC) [31]: 1.6 | EC50 [32]: 6.1 µM | fold change (FC) [33]: 12 | EC50 [34]: 14 µM | EC50 [35]: 7 µM

Cc1cn([C@H]2C=C[C@@H](CO)O2)c(=O)[nH]c1=O [STAVUDINE]
EC50 [1]: 0.83 µM | fold change (FC) [2]: 9.3 | fold change (FC) [3]: 11 | EC50 [4]: 0.84 µM | fold change (FC) [5]: 1.5 | fold change (FC) [6]: 0.99 | EC50 [7]: 0.65 µM | fold change (FC) [8]: 7.1 | EC50 [9]: 0.56 µM | fold change (FC) [10]: 1.3 | fold change (FC) [11]: 0.71 | fold change (FC) [12]: 1.1 | EC50 [13]: 1.4 µM | EC50 [14]: 0.79 µM | fold change (FC) [15]: 1 | EC50 [16]: 1.1 µM | EC50 [17]: 6.4 µM | fold change (FC) [18]: 0.77 | fold change (FC) [19]: 2.6 | EC50 [20]: 1.2 µM | fold change (FC) [21]: 3.7 | EC50 [22]: 0.42 µM | fold change (FC) [23]: 2.3 | fold change (FC) [24]: 1.8 | EC50 [25]: 5.5 µM | EC50 [26]: 0.46 µM | EC50 [27]: 0.88 µM | EC50 [28]: 0.48 µM | EC50 [29]: 2.4 µM | EC50 [30]: 0.42 µM | fold change (FC) [31]: 1.4 | EC50 [32]: 0.83 µM | fold change (FC) [33]: 1.4 | EC50 [34]: 2.2 µM | EC50 [35]: 0.6 µM
